# Measured values published in ChEMBL document CHEMBL1914393, “Chemical scaffolds with structural similarities to siderophores of nonribosomal peptide-polyketide origin as novel antimicrobials against Mycobacterium tuberculosis and Yersinia pestis” (Bioorg Med Chem Lett, 2011).
# Calls of active or inactive are those of the source.
# How the values were obtained:
# [1] = system: Yersinia pestis; assay: Antimicrobial activity against Yersinia pestis KIM6-2082.1+ in PMHD medium supplemented with 100 uM FeCl3 after 26 hrs by spectrophotometric analysis; format: functional, organism-based
# [2] = system: Mycobacterium tuberculosis; assay: Antimicrobial activity against Mycobacterium tuberculosis H37Rv in GASTD medium supplemented with 100 uM FeCl3 after 10 days by spectrophotometric analysis; format: functional, organism-based; details: 240 h
# Procedure, shortened: (§1)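 Virulent H37Rv, twofold microdilution in iron-limiting GASTD or GASTD plus 100 μM FeCl3, started at OD600 0.001 from deferrated stocks. Compounds were added in DMSO (0.5% final) up to 500 μM or the solubility limit. Cultures sat stationary for 10 days at 37 °C, read at OD600. IC50 from sigmoidal fits to triplicates; MIC90 is the lowest concentration giving ≥90% inhibition versus DMSO controls. Ratios are +Fe/GASTD.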
# [3] = system: Yersinia pestis; assay: Antimicrobial activity against Yersinia pestis KIM6-2082.1+ in PMHD medium after 26 hrs by spectrophotometric analysis; format: functional, organism-based
# [4] = system: Mycobacterium tuberculosis; assay: Antimicrobial activity against Mycobacterium tuberculosis H37Rv in GASTD medium after 10 days by spectrophotometric analysis; format: functional, organism-based; details: 240 h; procedure, shortened: as §1
# [5] = system: Yersinia pestis; assay: Ratio of MIC90 for Yersinia pestis KIM6-2082.1+ in PMHD medium supplemented with 100 uM FeCl3 to IC50 for Yersinia pestis KIM6-2082.1+ in Fe-deficient PMHD medium; format: functional
# [6] = system: Yersinia pestis; assay: Ratio of IC50 for Yersinia pestis KIM6-2082.1+ in PMHD medium supplemented with 100 uM FeCl3 to IC50 for Yersinia pestis KIM6-2082.1+ in Fe-deficient PMHD medium; format: functional
# [7] = system: Mycobacterium tuberculosis; assay: Ratio of IC50 for Mycobacterium tuberculosis H37Rv in GASTD medium supplemented with 100 uM FeCl3 to IC50 for Mycobacterium tuberculosis H37Rv in Fe-deficient GASTD medium; format: functional; procedure, shortened: as §1
# [8] = system: Mycobacterium tuberculosis; assay: Bactericidal activity against Mycobacterium tuberculosis H37Rv in GASTD medium at 2 times MIC after 30 days by colony counting; format: functional, organism-based
# Procedure, shortened: (§2)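 Duplicate GASTD cultures were treated and incubated as in the growth assay (37 °C, 10 days), then serial 10-fold dilutions were plated on Middlebrook 7H11. Colonies were counted after 30 days at 37 °C and reported as CFU/mL. Bactericidal was defined as >99% killing relative to inoculum.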
# [9] = system: Yersinia pestis; assay: Bactericidal activity against Yersinia pestis KIM6-2082.1+ in PMHD medium at 2 times MIC after 3 days by colony counting; format: functional, organism-based
# [10] = system: Mycobacterium tuberculosis; assay: Ratio of MIC90 for Mycobacterium tuberculosis H37Rv in GASTD medium supplemented with 100 uM FeCl3 to MIC90 for Mycobacterium tuberculosis H37Rv in Fe-deficient GASTD medium; format: functional; procedure, shortened: as §1
# [11] = system: HeLa; assay: Cytotoxicity against human HeLa cells at 16 uM after 24 hrs by ATPLite assay; format: cell-based
# Procedure, shortened: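 HeLa cells in 96-well format, read with an ATPLite reagent-based viability assay. Cell–compound contact lasted 4 hr or 24 hr, and viability was expressed relative to untreated controls.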
# [12] = system: Mycobacterium tuberculosis; assay: Bactericidal activity against Mycobacterium tuberculosis H37Rv in GASTD medium at MIC after 30 days by colony counting; format: functional, organism-based; procedure, shortened: as §2
# [13] = system: Yersinia pestis; assay: Bactericidal activity against Yersinia pestis KIM6-2082.1+ in PMHD medium at MIC after 3 days by colony counting; format: functional, organism-based
SMILES,IC50 [1] [µM],MIC90 [1] [µM],IC50 [2] [µM],MIC90 [2] [µM],IC50 [3] [µM],MIC90 [3] [µM],IC50 [4] [µM],MIC90 [4] [µM],Ratio [5],Ratio IC50 [6],Ratio IC50 [7],Activity [8],Activity [9],Ratio [10],Activity [11] [%],Activity [12],Activity [13]
O=C(c1ccccc1)N1N=C(c2ccccc2O)C[C@H]1c1ccc(O)cc1,> 16,> 16,> 16,> 63,> 31,> 31,> 63,> 63,–,–,–,–,–,–,–,–,–
N/C(=N\O)N/N=C/c1ccccc1O,305,> 500,15,26,70,250,11,222,>2,4,1,Active,Active,1,–,–,–
Cc1ccc(S(=O)(=O)N2N=C(c3ccccc3O)C[C@H]2c2ccccc2O)cc1,> 16,> 16,> 31,> 31,> 31,> 31,> 63,> 63,–,–,–,–,–,–,–,–,–
CC(=O)N1N=C(c2ccccc2O)C[C@H]1c1ccc(O)cc1,> 16,> 16,> 8,> 8,> 16,> 16,> 8,> 8,–,–,–,–,–,–,–,–,–
Cc1ccccc1[C@@H]1CC(c2ccccc2O)=NN1C(N)=S,> 31,> 31,7,16,> 62,> 63,7,16,–,–,1,Active,–,1,24,–,–
CC(=O)N1N=C(c2ccccc2O)C[C@H]1c1ccccc1O,> 31,> 31,> 16,> 16,> 31,> 31,> 31,> 32,–,–,–,–,–,–,–,–,–
Oc1ccc([C@@H]2CC(c3ccccc3O)=NN2)cc1,> 31,> 31,37,125,20,> 31,46,125,–,>2,1,–,–,1,–,Active,–
O=C(NO)N1N=C(c2ccccc2O)C[C@H]1c1ccccc1O,> 31,> 31,> 32,> 31,8,> 31,54,> 63,–,>4,–,–,–,–,–,–,–
Oc1ccccc1C1=NN[C@H](c2ccccc2O)C1,> 8,> 8,18,59,9,31,25,66,–,–,1,Active,–,1,–,–,Active
N=C(NO)N/N=C/c1ccc(O)cc1,> 500,> 500,43,132,> 500,> 500,43,222,–,–,1,Active,–,1,–,–,–
NC(=O)N1N=C(c2ccccc2O)C[C@H]1c1ccccc1O,> 250,> 250,64,104,> 250,> 250,77,208,–,–,1,Active,–,0.5,–,–,–
C/C(=N\NC(=O)NO)c1ccc(O)cc1,> 500,> 500,> 500,> 500,> 500,> 500,> 500,> 500,–,–,–,–,–,–,–,–,–
O=S(=O)(c1ccccc1)N1N=C(c2ccccc2O)C[C@H]1c1ccc(O)cc1,> 31,> 31,> 31,> 31,> 16,> 16,> 63,> 63,–,–,–,–,–,–,–,–,–
CN[C@@H]1[C@H](O[C@H]2[C@H](O[C@H]3[C@H](O)[C@@H](O)[C@H](N=C(N)N)[C@@H](O)[C@@H]3N=C(N)N)O[C@@H](C)[C@]2(O)C=O)O[C@@H](CO)[C@H](O)[C@H]1O [STREPTOMYCIN],1,2,–,–,1,1,–,–,2,1,–,–,Active,–,–,–,–
NC(=O)N1N=C(c2ccccc2O)C[C@H]1c1ccc(O)cc1,> 31,> 31,> 32,> 63,> 31,> 31,> 63,> 63,–,–,–,–,–,–,–,–,–
N=C(N)N1N=C(c2ccccc2O)C[C@H]1c1ccc(O)cc1,> 63,> 63,26,76,> 125,> 125,31,125,–,–,1,Active,–,1,–,–,–
O=C(c1ccncc1)N1N=C(c2ccccc2O)C[C@H]1c1ccc(O)cc1,> 8,> 8,> 4,> 4,> 8,> 8,> 8,> 8,–,–,–,–,–,–,–,–,–
C/C(=N\NC(=O)NO)c1ccccc1O,> 2,> 2,> 8,> 8,> 4,> 4,> 8,> 8,–,–,–,–,–,–,–,–,–
NNC(=O)c1ccncc1 [ISONIAZID],–,–,0.09,0.2,–,–,0.07,0.2,–,–,1,Active,–,1,–,–,–
O=C(c1ccncc1)N1N=C(c2ccccc2O)C[C@H]1c1ccccc1O,> 16,> 16,8,16,> 16,> 16,8,16,–,–,1,Active,–,1,–,–,–
O=C(NO)N/N=C/c1ccccc1O,> 4,> 4,> 16,> 16,> 16,> 16,> 16,> 16,–,–,–,–,–,–,–,–,–
O=S(=O)(c1ccccc1)N1N=C(c2ccccc2O)C[C@H]1c1ccccc1O,> 31,> 31,> 16,> 31,8,> 31,> 63,> 63,–,>4,–,–,–,–,–,–,–
Cc1ccc(S(=O)(=O)N2N=C(c3ccccc3O)C[C@H]2c2ccc(O)cc2)cc1,> 16,> 16,> 31,> 31,> 31,> 31,> 63,> 63,–,–,–,–,–,–,–,–,–
O=C(NO)N1N=C(c2ccccc2O)C[C@H]1c1ccc(O)cc1,> 31,> 31,40,> 31,13,> 31,42,125,–,>2,1,–,–,–,–,Active,–
NC(=S)N1N=C(c2ccccc2O)C[C@H]1c1ccccc1O,> 63,> 63,50,125,181,> 250,53,125,–,–,1,Active,–,1,–,–,–
O=C(NO)N/N=C/c1ccc(O)cc1,> 250,> 250,40,97,> 250,> 250,97,146,–,–,0.4,Active,–,1,–,–,–
O=C(c1ccccc1)N1N=C(c2ccccc2O)C[C@H]1c1ccccc1O,> 63,> 63,98,> 500,> 31,> 31,84,> 500,–,–,1,–,–,–,–,–,–
